The text below walks through data of ChEMBL document CHEMBL2396535, “Synthesis and biological evaluation of 18F-labled 2-phenylindole derivatives as PET imaging probes for β-amyloid plaques” (Bioorg Med Chem, 2013).

In series [1] the target is Amyloid-beta precursor protein (Homo sapiens, UniProt P05067). As to the kind of experiment: Displacement of [125I]IMPY from amyloid beta (1 to 42) (unknown origin) after 3 hrs by gamma counting analysis. A digest of the protocol:
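Test compound ranged over 10^-4 to 10^-8.5 in ethanol, in 0.05% BSA, 1 mL total. Incubation was 3 h at room temperature, then GF/B filtration and gamma counting. IC50 came from three independent experiments, and Ki was derived by Cheng–Prusoff.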
(In general: Displacement assays read how much labelled ligand stays bound in the presence of the test substance.)

The species named for series [2] is Mus musculus. Description: Binding affinity to amyloid beta in wild-type C57BL/6 mouse brain at 185 to 370 kBq after 1 hr by autoradiographic analysis. It is filed as tissue-based. The conditions noted are these: tested as the 18F-labelled form. Put shortly: (§1)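 Paraffin-embedded brain sections from male APPswe/PSEN1 transgenic C57BL6 mice (11 months old) and wild-type C57BL6 controls (11 months old) were incubated with [18F] tracer (185–370 kBq) for 1 h at room temperature, washed with 40% EtOH, dried and exposed to an imaging plate for 1 h. Plaques were confirmed on the same sections by thioflavin-S (0.125%) fluorescent staining.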

The species named for series [3] is Mus musculus. Description: Binding affinity to amyloid beta in transgenic C57BL/6 mouse cerebellum harboring APPswe and PSEN1 double mutation at 185 to 370 kBq after 1 hr by thioflavin-S staining-based assay. Format: tissue-based. The following applies: tested as the 18F-labelled form. Put shortly: as §1
Series [4] is filed under the species Mus musculus. As to the kind of experiment: Binding affinity to amyloid beta in transgenic C57BL/6 mouse cerebellum harboring APPswe and PSEN1 double mutation at 185 to 370 kBq after 1 hr by autoradiographic analysis. The following applies: tested as the 18F-labelled form. It is filed as tissue-based. Put shortly: as §1
For series [5], the species on record is Mus musculus. As to the kind of experiment: Binding affinity to amyloid beta in transgenic C57BL/6 mouse cortex harboring APPswe and PSEN1 double mutation at 185 to 370 kBq after 1 hr by thioflavin-S staining-based assay. The conditions noted are these: tested as the 18F-labelled form. A digest of the protocol:
as §1

The species entered for series [6] is Mus musculus. As to the kind of experiment: Binding affinity to amyloid beta in transgenic C57BL/6 mouse cortex harboring APPswe and PSEN1 double mutation at 185 to 370 kBq after 1 hr by autoradiographic analysis. The conditions noted are these: tested as the 18F-labelled form. A digest of the protocol: as §1
For series [7], the species on record is Mus musculus. Description: Binding affinity to amyloid beta in transgenic C57BL/6 mouse hippocampus harboring APPswe and PSEN1 double mutation at 185 to 370 kBq after 1 hr by thioflavin-S staining-based assay. Format: tissue-based. The following applies: tested as the 18F-labelled form. Put shortly: as §1
For series [8], the species on record is Mus musculus. As to the kind of experiment: Binding affinity to amyloid beta in transgenic C57BL/6 mouse hippocampus harboring APPswe and PSEN1 double mutation at 185 to 370 kBq after 1 hr by autoradiographic analysis. It is filed as tissue-based. The conditions noted are these: tested as the 18F-labelled form. A digest of the protocol: as §1
The nature of series [9]: Ratio of drug level in brain to blood in ICR mouse after 2 mins. Format: ADME, tissue-based. The following applies: brain and blood, read-out: BBR. A digest of the protocol:
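Male ICR mice (5 weeks) received the ¹⁸F tracer (740–1110 kBq/mL) in saline with 10% EtOH by tail-vein injection. Five mice per time point were sacrificed at 2, 10, 30 and 60 min. Organs were removed, weighed and gamma-counted, and expressed as %ID/g. The ratio is brain %ID/g over blood %ID/g at 2 min.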

Another series deals with Brain. Description: Ratio of drug level in brain after 2 mins to drug level in brain after 60 mins in ICR mouse. Format: ADME, tissue-based. The following applies: in vivo. Put shortly: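 Male normal ICR mice (5 weeks old), n = 5 per time point, received a tail-vein injection of [18F] tracer (740–1110 kBq/mL) in saline containing 10% EtOH. Mice were sacrificed at 2, 10, 30 and 60 min. Organs were removed, weighed and gamma-counted, and data were expressed as %ID/g.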

Active and inactive are the calls of the source. The rule behind the calls is not given here.

Chain of Amyloid-beta precursor protein (P05067 whole entry): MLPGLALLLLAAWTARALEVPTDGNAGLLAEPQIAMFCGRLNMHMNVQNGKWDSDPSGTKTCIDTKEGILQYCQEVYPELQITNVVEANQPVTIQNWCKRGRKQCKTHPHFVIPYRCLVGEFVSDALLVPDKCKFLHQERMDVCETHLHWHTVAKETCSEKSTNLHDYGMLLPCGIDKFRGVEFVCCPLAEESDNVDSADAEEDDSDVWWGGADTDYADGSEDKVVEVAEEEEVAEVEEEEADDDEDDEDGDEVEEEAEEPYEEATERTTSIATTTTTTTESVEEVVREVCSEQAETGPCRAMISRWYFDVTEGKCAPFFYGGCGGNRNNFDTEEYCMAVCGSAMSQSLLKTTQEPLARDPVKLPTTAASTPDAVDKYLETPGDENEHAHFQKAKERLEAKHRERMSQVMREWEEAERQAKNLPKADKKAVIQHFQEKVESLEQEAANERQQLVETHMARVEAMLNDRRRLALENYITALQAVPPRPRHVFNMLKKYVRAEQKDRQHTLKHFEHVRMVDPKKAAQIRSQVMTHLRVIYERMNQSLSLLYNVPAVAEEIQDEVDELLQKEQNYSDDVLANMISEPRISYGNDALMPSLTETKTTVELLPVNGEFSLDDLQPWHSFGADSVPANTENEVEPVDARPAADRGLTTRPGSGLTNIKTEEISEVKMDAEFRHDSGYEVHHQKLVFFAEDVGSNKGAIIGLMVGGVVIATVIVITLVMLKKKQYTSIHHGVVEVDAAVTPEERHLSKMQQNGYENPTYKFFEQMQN

For orientation: Ki means a dissociation constant, usually derived from enzyme kinetics or from competition with a known ligand. Read a low Ki as higher affinity. As to `CN(CCCF)c1ccc(-c2cc3ccccc3n2C)cc1`, in series [1], the affinity, expressed as Ki, was 79.7 nM.

For the molecule `CN(CCF)c1ccc(-c2cc3ccccc3[nH]2)cc1`, the outcome in the series filed under Mus musculus [2] was inactive. Further, the outcome in the series listed under Mus musculus [3], in the series listed under Mus musculus [4], in the series filed under Mus musculus [5], in the series filed under Mus musculus [6], in the series listed under Mus musculus [7] and in the series filed under Mus musculus [8] was Active. The affinity in series [1], expressed as Ki, was 28.4 nM.

Regarding `CN(C)c1ccc(-c2cc3cc([125I])ccc3[nH]2)cc1`, in series [9], the Kp at 2 min stood at 0.19. Also, the Ratio in the series on Brain turned out to be 1.68.

Regarding `Cn1c(-c2ccc(NCCF)cc2)cc2ccccc21`, in [1], the Ki amounted to 1030 nM.

For `OCCOc1ccc(-c2cc3cc([125I])ccc3[nH]2)cc1`, the Kp at 2 min in [9] stood at 0.52. For the same molecule, the Ratio in the series with Brain was found to be 1.17.
